Test results reported in ChEMBL document CHEMBL1152329, “The marine sponge Diacarnus bismarckensis as a source of peroxiterpene inhibitors of Trypanosoma brucei, the causative agent of sleeping sickness” (J Nat Prod, 2009).
Values after ≈ are worked out from the molar mass of the structure shown.

Each molecule was assayed on Trypanosoma brucei rhodesiense (assay: Antitrypanosomal activity against Trypanosoma brucei rhodesiense STIB 900). Settings: not given.
Assay type: functional, organism-based
`C[C@@H]1CC[C@H]2[C@@H](C)C(=O)O[C@@H]3O[C@@]4(C)CC[C@@H]1[C@]32OO4` [ARTEMISININ] showed an IC50 of 25 µg/mL (≈ 88.5 µM).
With `CC(C)(N)CNC(=O)C[C@H]1CC[C@]2(CC1)OO[C@]1(O2)C2CC3CC(C2)CC1C3` [OZ277] the IC50 was 0.6 µg/mL (≈ 1.53 µM).
With `CC(C)(N)CNC(=O)CC1CC[C@]2(CC1)OC[C@]1(O2)C2CC3CC(C2)CC1C3` (stereo partly specified) the IC50 was 0.9 µg/mL (≈ 2.3 µM).

These molecules were tested on Trypanosoma brucei rhodesiense (assay: Antitrypanosomal activity against Trypanosoma brucei rhodesiense trypomastigotes after 72 hrs). Settings: not given.
Assay type: functional, organism-based
In the case of `C[C@@H]1CC[C@H]2[C@@H](C)C(=O)O[C@@H]3O[C@@]4(C)CC[C@@H]1[C@]32OO4` [ARTEMISININ], the IC50 is reported as 6 µg/mL (≈ 21.3 µM).
In the case of `N=C(N)c1ccc(OCCCCCOc2ccc(C(=N)N)cc2)cc1` [PENTAMIDINE], the IC50 is reported as 0.4 µg/mL (≈ 1.17 µM).

What follows are molecules tested on Trypanosoma brucei (assay: Antitrypanosomal activity against Trypanosoma brucei). Settings: not given.
Assay type: functional, organism-based
Outline: (§1)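 T. brucei brucei strain 221 cultured in complete HMI-9 with 10% FBS, 10% Serum Plus and penicillin/streptomycin; seeded at 1×10^5 per mL and exposed to test samples delivered in 10% DMSO for 48 h at 37 °C, 5% CO2. Vehicle wells served as 0% inhibition and 1 mM thimerosal stock as 100%. Viability read as ATP bioluminescence after CellTiter-Glo lysis.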
`ClCCl` [METHYLENE CHLORIDE] was tested, and the IC50 was 0.3 µg/mL.
In the case of `C=C1CCC[C@@H]2[C@@H](CC[C@@]3(C)CC[C@H]([C@H](C)C(=O)O)OO3)[C@H](C)CC[C@@]12C` [SIGMOSCEPTRELLIN B], the IC50 is reported as 0.2 µg/mL (≈ 0.528 µM).

These molecules were tested on Trypanosoma brucei brucei (assay: Antitrypanosomal activity against Trypanosoma brucei brucei 221 after 48 hrs). Settings: Trypanosoma brucei, 221, 48 h.
Assay type: functional, organism-based
Outline: as §1
`CC1=C(CC/C(C)=C/CC[C@]2(C)CC[C@H]([C@@H](C)C(=O)O)OO2)C(C)(C)CCC1` was tested, and the IC50 was 0.9 µg/mL (≈ 2.29 µM).
`C=C1CCC[C@@H]2[C@@](C)(CC[C@]3(C)CC[C@H]([C@@H](C)C(=O)OC)OO3)[C@H](C)CC[C@@]12C` showed an IC50 of 2 µg/mL (≈ 4.92 µM).
For `COC(=O)[C@H](C)[C@H](O)CC[C@](C)(O)CCCC(C)CCC(=O)C(C)(C)CCCC(C)=O` (stereo partly specified), the IC50 was over 25 µg/mL.
In the case of `C=C1CCCC(C)(C)C1CC[C@]1(C)CC[C@@H]([C@@H](C)C(=O)OC)OO1` (stereo partly specified), the IC50 is reported as 2 µg/mL (≈ 5.91 µM).
`COC(=O)[C@H](C)[C@H]1CC[C@@](C)(CC/C=C(\C)CCC(=O)C(C)(C)CCCC(C)=O)OO1` gave an IC50 of 5 µg/mL (≈ 11.4 µM).
Molecule `CC(=O)CCCC(C)(C)C(=O)CC/C(C)=C/CC[C@]1(C)CC[C@H]([C@@H](C)C(=O)O)OO1` [(+)-MUQUBILONE B] has an IC50 of 2 µg/mL (≈ 4.71 µM).
`C=C1CCC[C@@H]2[C@@](C)(CC[C@]3(C)CC[C@H]([C@@H](C)C(=O)O)OO3)[C@H](C)CC[C@@]12C` showed an IC50 of 1 µg/mL (≈ 2.55 µM).
With `COC(=O)[C@H](C)[C@@H]1CC[C@@](C)(CC/C=C(\C)CCC(=O)C(C)(C)CCCC(C)=O)OO1` the IC50 was 3 µg/mL (≈ 6.84 µM).
Molecule `C=C1CCC[C@@H]2[C@@H](CC[C@@]3(C)CC[C@H]([C@H](C)C(=O)O)OO3)[C@H](C)CC[C@@]12C` [SIGMOSCEPTRELLIN B] has an IC50 of 0.2 µg/mL (≈ 0.528 µM).
